From ChEMBL document CHEMBL1137377, “Evaluation of azasterols as anti-parasitics” (J Med Chem, 2006)

What was measured:
KB = assay: Cytotoxicity against KB cell line; format: functional; conditions: Homo sapiens, read-out: TD50 (the source's name)
[1] = tested on: Trypanosoma brucei rhodesiense; assay: Antitrypanosomal activity against Trypanosoma brucei rhodesiense trypomastigotes; format: functional; conditions: read-out: ED50 (the source's name)
Outline: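 Bloodstream-form STIB900 trypomastigotes grown in HMI-18 + 15% HIFCS at 37 °C, 5% CO2. Seeded at 2 × 10^5/mL onto drug dilutions (top 30 µg/mL) for 72 h. Alamar Blue read 5-6 h later by fluorescence (ex/em 530/585 nm). ED50 by curve fitting.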

Leishmania donovani = assay: Antileishmanial activity against Leishmania donovani amastigotes in CD1 mouse macrophage; format: functional, organism-based; conditions: for EC50: read-out: ED50 (the source's name)
Outline: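 Peritoneal macrophages from starch-induced CD1 mice, kept 24 h in RPMI1640 + 10% HIFCS at 37 °C, 5% CO2. Infected with L. donovani MHOM/ET/67/L82 amastigotes from hamster spleen at 5 parasites:1 macrophage. After 24 h, drug exposure for 5 days, overlay replaced day 3. Top concentration 30 µg/mL, quadruplicate. Slides methanol-fixed, Giemsa-stained, counted microscopically. ED50 by curve fitting.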

Trypanosoma cruzi = assay: Antitrypanosomal activity against Trypanosoma cruzi trypomastigotes in CD1 mouse macrophage; format: functional; conditions: read-out: ED50 (the source's name)
Outline: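 Starch-induced CD1 peritoneal macrophages plated at 4 × 10^5/mL, infected after 24 h with T. cruzi Tulahuan LAC-Z trypomastigotes. 24 h later, drug exposure for 3 days. ED50 by curve fitting.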

Plasmodium falciparum = assay: Antimalarial activity against Plasmodium falciparum 3D7; format: functional, organism-based; conditions: read-out: ED50 (the source's name)
Outline: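 Synchronized ring-stage 3D7 culture at 1% parasitemia in RPMI 1640, 5% hematocrit, 37 °C, 5% CO2. Top final drug concentration 30 µg/mL. After 24 h, (3H)-hypoxanthine added (0.2 µCi/well), then 48 h further incubation. Plates freeze/thawed and harvested, and hypoxanthine uptake counted. ED50 by curve fitting.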

Compound	CC50 (KB) [µM]	EC50 [1] [µM]	EC50 (Leishmania donovani) [µM]	EC50 (Trypanosoma cruzi) [µM]	EC50 (Plasmodium falciparum) [µM]	ED50 (Leishmania donovani) [µM]
C[C@]12CC[C@H](O)C[C@@H]1CC[C@@H]1[C@@H]2CC[C@@]2(C)[C@H]1CC[C@@H]2[C@@](C)(O)C1CCCCN1 (stereo not given in full)	11.9	3.3	8.9	7.4	–	–
C[C@H](CNCCCCC(=O)O)[C@H]1CC[C@H]2C3CC=C4C[C@@H](O)CC[C@]4(C)[C@H]3CC[C@]12C (stereo not given in full)	> 695	30.1	> 70	66.2	> 70	–
COC(=O)CCCNC[C@@H](C)[C@H]1CC[C@H]2C3CC=C4C[C@@H](OC(C)=O)CC[C@]4(C)[C@H]3CC[C@]12C (stereo not given in full)	19.2	0.012	3.19	24.7	15.4	–
C[C@H](C(=O)NCCC[C@H](N)C(=O)O)[C@H]1CC[C@H]2C3CC=C4C[C@@H](O)CC[C@]4(C)[C@H]3CC[C@]12C (stereo not given in full)	651	2.38	> 65	> 65	–	–
COC(=O)[C@@H](N)CCCCNC(=O)[C@@H](C)[C@H]1CC[C@H]2C3CC=C4C[C@@H](O)CC[C@]4(C)[C@H]3CC[C@]12C (stereo not given in full)	42	0.55	25	11.2	–	–
C[C@H](C(=O)NCCCCC(=O)O)[C@H]1CC[C@H]2C3CC=C4C[C@@H](O)CC[C@]4(C)[C@H]3CC[C@]12C (stereo not given in full)	561	7.85	> 67	32.9	> 67	–
C[C@H](CNCC(=O)O)[C@H]1CC[C@H]2C3CC=C4C[C@@H](O)CC[C@]4(C)[C@H]3CC[C@]12C (stereo not given in full)	> 770	> 77	> 77	> 77	> 77	–
CC(=O)O[C@H]1CC[C@@]2(C)C(=CCC3[C@@H]4CC[C@H]([C@H](C)CNCCCCCC(=O)O)[C@@]4(C)CC[C@@H]32)C1 (stereo not given in full)	433	55.2	> 62	> 62	> 62	–
C[C@H](C(=O)NCCCCCCC(=O)O)[C@H]1CC[C@H]2C3CC=C4C[C@@H](O)CC[C@]4(C)[C@H]3CC[C@]12C (stereo not given in full)	252	2.32	> 63	34.5	> 63	–
pentostam	–	–	–	–	–	> 10
C[C@H](CNCCCCCCCC(=O)O)[C@H]1CC[C@H]2C3CC=C4C[C@@H](O)CC[C@]4(C)[C@H]3CC[C@]12C (stereo not given in full)	> 633	10.6	26.4	38.4	> 63	–
N=C(N)c1ccc(OCCCCCOc2ccc(C(=N)N)cc2)cc1 [PENTAMIDINE]	–	0.001	–	–	–	–
COC(=O)CCCCCNC[C@@H](C)[C@H]1CC[C@H]2C3CC=C4C[C@@H](OC(C)=O)CC[C@]4(C)[C@H]3CC[C@]12C (stereo not given in full)	15.6	0.033	21.9	20.5	7.37	–
CC(=O)O[C@H]1CC[C@@]2(C)C(=CCC3[C@@H]4CC[C@H]([C@H](C)CNCCCCCCCC(=O)O)[C@@]4(C)CC[C@@H]32)C1 (stereo not given in full)	59	9.11	–	21	> 58	–
C[C@H](CNCCCCCCC(=O)O)[C@H]1CC[C@H]2C3CC=C4C[C@@H](O)CC[C@]4(C)[C@H]3CC[C@]12C (stereo not given in full)	72	47.6	> 65	44.9	> 65	–
C[C@H](CNCCC[C@H](NC(=O)OCc1ccccc1)C(=O)O)[C@H]1CC[C@H]2C3CC=C4C[C@@H](O)CC[C@]4(C)[C@H]3CC[C@]12C (stereo not given in full)	417	> 52	–	> 52	51	–
C[C@H](C(=O)NCC[C@H](NC(=O)OC(C)(C)C)C(=O)O)[C@H]1CC[C@H]2C3CC=C4C[C@@H](O)CC[C@]4(C)[C@H]3CC[C@]12C (stereo not given in full)	1270	> 55	> 55	11.2	–	–
COC(=O)CNC[C@@H](C)[C@H]1CC[C@H]2C3CC=C4C[C@@H](OC(C)=O)CC[C@]4(C)[C@H]3CC[C@]12C (stereo not given in full)	94.5	7.85	–	5.61	> 67.3	–
CC(=O)O[C@H]1CC[C@@]2(C)C(=CCC3[C@@H]4CC[C@H]([C@H](C)CNCC[C@H](NC(=O)OC(C)(C)C)C(=O)O)[C@@]4(C)CC[C@@H]32)C1 (stereo not given in full)	–	> 52	> 53	13.2	–	–
C[C@H](C(=O)NCCC[C@H](NC(=O)OCc1ccccc1)C(=O)O)[C@H]1CC[C@H]2C3CC=C4C[C@@H](O)CC[C@]4(C)[C@H]3CC[C@]12C (stereo not given in full)	32	1.33	> 50	> 50	–	–
CC(=O)O[C@H]1CC[C@@]2(C)C(=CCC3[C@@H]4CC[C@H]([C@H](C)CNCCC[C@H](NC(=O)OCc5ccccc5)C(=O)O)[C@@]4(C)CC[C@@H]32)C1 (stereo not given in full)	–	17.4	> 48	18.5	–	–
CC(=O)O[C@H]1CC[C@@]2(C)C(=CCC3[C@@H]4CC[C@H]([C@H](C)C(=O)NC[C@H](NC(=O)OC(C)(C)C)C(=O)O)[C@@]4(C)CC[C@@H]32)C1 (stereo not given in full)	–	2.68	> 52	8.7	–	–
C[C@H](C(=O)NCC(=O)O)[C@H]1CC[C@H]2C3CC=C4C[C@@H](O)CC[C@]4(C)[C@H]3CC[C@]12C (stereo not given in full)	> 743	> 74	–	> 74	> 74	–
CC(=O)O[C@H]1CC[C@@]2(C)C(=CCC3[C@@H]4CC[C@H]([C@H](C)CNC[C@H](NC(=O)OC(C)(C)C)C(=O)O)[C@@]4(C)CC[C@@H]32)C1 (stereo not given in full)	–	> 54	> 54	4.64	–	–
CC(=O)O[C@H]1CC[C@@]2(C)C(=CCC3[C@@H]4CC[C@H]([C@H](C)C(=O)NCC[C@H](NC(=O)OC(C)(C)C)C(=O)O)[C@@]4(C)CC[C@@H]32)C1 (stereo not given in full)	–	17.5	> 51	26.8	–	–
C[C@H](CNC[C@H](NC(=O)OC(C)(C)C)C(=O)O)[C@H]1CC[C@H]2C3CC=C4C[C@@H](O)CC[C@]4(C)[C@H]3CC[C@]12C (stereo not given in full)	86.1	> 58	–	> 58	5.76	–
C[C@H](C(=O)NC[C@H](NC(=O)OC(C)(C)C)C(=O)O)[C@H]1CC[C@H]2C3CC=C4C[C@@H](O)CC[C@]4(C)[C@H]3CC[C@]12C (stereo not given in full)	109	34.3	> 56	> 56	–	–
CCN(CC)CCCC(C)Nc1ccnc2cc(Cl)ccc12 (stereo not given) [CHLOROQUINE]	–	–	–	–	0.003	–
C[C@H](C(=O)NCCC(=O)O)[C@H]1CC[C@H]2C3CC=C4C[C@@H](O)CC[C@]4(C)[C@H]3CC[C@]12C (stereo not given in full)	615	> 72	–	> 72	> 72	–
C[C@H](C(=O)NCCCC[C@H](NC(=O)OCc1ccccc1)C(=O)O)[C@H]1CC[C@H]2C3CC=C4C[C@@H](O)CC[C@]4(C)[C@H]3CC[C@]12C (stereo not given in full)	276	1.8	> 49	> 49	–	–
